Data published in ChEMBL document CHEMBL1145564, “Discovery of N-[(3R,5R)-1-azabicyclo[3.2.1]oct-3-yl]furo[2,3-c]pyridine-5-carboxamide as an agonist of the alpha7 nicotinic acetylcholine receptor: in vitro and in vivo activity” (Bioorg Med Chem Lett, 2008).

Legend:
[1] = molecular target: Neuronal acetylcholine receptor subunit alpha-7 (Homo sapiens, UniProt P36544); test: Agonist activity at alpha7-5HT3 chimera expressed in human SH-EP1 cells by FLIPR assay; format: functional, cell-based
[2] = molecular target: Neuronal acetylcholine receptor subunit alpha-7 (Rattus norvegicus, UniProt Q05941); test: Displacement of [3H]MLA from alpha-7 nACh receptor in rat brain; format: tissue-based
In short: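 Rat brain homogenate binding with [3H]MLA; individual Ki values, mean ± SEM reported when more than 3 measurements.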

[3] = Metabolic stability in rat liver microsomes assessed as hepatic extraction ratio after 30 mins; format: ADME, Microsome
In short: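 Rat liver microsome incubation; stability reported as fraction of compound remaining after 30 min relative to t0 concentration.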

[4] = Ratio of drug level in brain to plasma in mouse at 10 mg/kg after 5 mins; format: ADME, organism-based; parameters: dose 10 mg/kg
In short: (§1)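 Mouse brain uptake: brain and plasma concentrations after a 10 mg/kg dose, ratio taken at 5 and 60 min.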

[5] = Ratio of drug level in brain to plasma in mouse at 10 mg/kg after 60 min; format: ADME, organism-based; parameters: dose 10 mg/kg; in short: as §1
[6] = Apparent permeability from apical to basolateral side in dog MDCK cells; format: ADME, cell-based, Canis lupus familiaris
In short: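 MDCK monolayer permeability measured apical to basolateral, expressed as Papp (x10^-6 cm/s).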

Neuronal acetylcholine receptor subunit alpha-7 (Homo sapiens, UniProt P36544), sequence (P36544 23-502 limits assumed): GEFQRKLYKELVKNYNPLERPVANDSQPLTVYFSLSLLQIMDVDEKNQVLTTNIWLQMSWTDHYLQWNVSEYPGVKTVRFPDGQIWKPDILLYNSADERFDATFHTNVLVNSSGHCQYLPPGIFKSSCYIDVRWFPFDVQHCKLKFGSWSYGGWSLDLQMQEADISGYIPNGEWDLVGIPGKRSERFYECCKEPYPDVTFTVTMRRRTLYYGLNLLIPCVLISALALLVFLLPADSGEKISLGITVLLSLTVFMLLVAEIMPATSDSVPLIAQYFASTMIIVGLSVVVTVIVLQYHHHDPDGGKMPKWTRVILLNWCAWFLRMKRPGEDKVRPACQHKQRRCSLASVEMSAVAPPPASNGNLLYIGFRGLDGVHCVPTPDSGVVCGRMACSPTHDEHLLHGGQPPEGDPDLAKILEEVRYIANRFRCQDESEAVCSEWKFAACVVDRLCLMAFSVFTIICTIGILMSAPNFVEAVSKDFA
Neuronal acetylcholine receptor subunit alpha-7 (Rattus norvegicus, UniProt Q05941), sequence (Q05941 whole entry): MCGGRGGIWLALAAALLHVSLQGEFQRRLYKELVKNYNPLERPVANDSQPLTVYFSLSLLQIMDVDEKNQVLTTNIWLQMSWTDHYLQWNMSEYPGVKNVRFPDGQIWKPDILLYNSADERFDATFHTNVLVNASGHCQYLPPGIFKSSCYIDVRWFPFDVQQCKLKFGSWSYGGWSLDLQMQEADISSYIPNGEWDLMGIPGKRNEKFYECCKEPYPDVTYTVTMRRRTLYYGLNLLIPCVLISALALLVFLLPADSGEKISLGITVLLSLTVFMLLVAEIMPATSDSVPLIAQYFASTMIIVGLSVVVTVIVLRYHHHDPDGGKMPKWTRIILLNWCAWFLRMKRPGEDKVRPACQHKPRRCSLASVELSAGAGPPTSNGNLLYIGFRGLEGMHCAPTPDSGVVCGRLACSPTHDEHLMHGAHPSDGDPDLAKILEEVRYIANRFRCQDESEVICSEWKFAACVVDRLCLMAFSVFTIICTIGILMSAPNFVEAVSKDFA

Row | Compound | EC50 [1] | Ki [2] | hepatic extraction ratio at 0.5 h [3] | Kp at 5 min [4] | Kp at 1 h [5] | Papp A→B [6]
1 | O=C(N[C@@H]1C[C@H]2CCN(C2)C1)c1cc2sccc2cn1 | 70 nM | 7 nM | 0.71 |  |  | 
2 | O=C(N[C@@H]1C[C@H]2CCN(C2)C1)c1ccc(Cl)cc1 | 190 nM |  | 0.37 |  |  | 
3 | O=C(N[C@@H]1C[C@H]2CCN(C2)C1)c1ccc2ncsc2c1 | 182 nM | 21 nM | < 0.27 | 0.02 | 0.33 | 0.2 ×10⁻⁶ cm/s
4 | O=C(N[C@@H]1C[C@H]2CCN(C2)C1)c1ccc2occc2c1 | 81 nM | 6.2 nM | < 0.27 | 0.27 | 1.15 | 3.8 ×10⁻⁶ cm/s
